Key:
[1] = Half life in dog at 0.2 mg/kg, iv; type: ADME, organism-based, Canis lupus familiaris; set-up: dose 0.2 mg/kg, route intravenous; details: in vivo
[2] = Volume of distribution at steady state in dog at 0.2 mg/kg, iv; type: ADME, organism-based, Canis lupus familiaris; set-up: dose 0.2 mg/kg, route intravenous; details: in vivo, read-out: Vdss
[3] = Clearance in dog at 0.2 mg/kg, iv; type: ADME, organism-based, Canis lupus familiaris; set-up: dose 0.2 mg/kg, route intravenous; details: in vivo
[4] = Clearance in dog at 0.2 mg/kg, iv and 1 mg/kg, po; type: ADME, organism-based, Canis lupus familiaris; details: in vivo
[5] = Volume of distribution at steady state in dog at 0.2 mg/kg, iv and 1 mg/kg, po; type: ADME, organism-based, Canis lupus familiaris; details: in vivo, read-out: Vdss
[6] = Half life in rat at 0.5 mg/kg, iv and 1 mg/kg, po; type: ADME, organism-based; details: in vivo
Outline: (§1)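 Rats (n = 3) given 0.5 mg/kg intravenously and 1.0 mg/kg orally; values reported as mean ± spread over 3 animals.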

[7] = Oral bioavailability in dog at 1 mg/kg; type: ADME, organism-based, Canis lupus familiaris; details: in vivo
[8] = Clearance in rat at 0.5 mg/kg, iv and 1 mg/kg, po; type: ADME, organism-based; details: in vivo; outline: as §1
[9] = Volume of distribution at steady state in rat at 0.5 mg/kg, iv and 1 mg/kg, po; type: ADME, organism-based; details: in vivo, read-out: Vdss; outline: as §1
[10] = Oral bioavailability in rat at 1 mg/kg; type: ADME, organism-based; details: in vivo; outline: as §1
[11] = Half life in dog at 0.2 mg/kg, iv and 1 mg/kg, po; type: ADME, organism-based, Canis lupus familiaris; details: in vivo

CCS(=O)(=O)c1ccccc1[C@H]1[C@@H](C(=O)O)CCN1C(=O)[C@H](Nc1ccc2c(N)nccc2c1)c1ccc(F)c(OC)c1
half-life [1]: 1.1 h | Vd [2]: 0.65 L/kg | clearance [3]: 14 mL/min/kg

CCOc1ccc(F)c([C@@H](Nc2ccc3c(N)nccc3c2)C(=O)N2CCC[C@@H]2c2cc(NC(=O)OC)ccc2S(=O)(=O)C(C)C)c1
clearance [4]: 41 mL/min/kg | Vd [5]: 4.2 L/kg | half-life [6]: 4.9 h | bioavailability [7]: 45% | clearance [8]: 26 mL/min/kg | Vd [9]: 5.6 L/kg | bioavailability [10]: 7.9% | half-life [11]: 2.2 h

CCOc1cc([C@@H](Nc2ccc3c(N)nccc3c2)C(=O)NS(=O)(=O)c2ccccc2)ccc1OC(C)C
bioavailability [7]: 3.5% | bioavailability [10]: < 1%

CCOc1cc([C@@H](Nc2ccc3c(N)nccc3c2)C(=O)NCc2ccccc2)ccc1OC(C)C
bioavailability [7]: 45% | bioavailability [10]: 31%
